Measured values taken from ChEMBL document CHEMBL4706489, “Hydrogen sulfide releasing oridonin derivatives induce apoptosis through extrinsic and intrinsic pathways” (Eur J Med Chem, 2020).
Calls of active or inactive are those of the source. The calls are words filed in the database; no cut-off is given here.

Tests used:
K562 [1] = assay: Induction of apoptosis in human K562 cells assessed as late apoptotic cells at 0.5 uM after 48 hrs by annexin V FITC and propidium iodide staining based flow cytometric analysis (reference value: 0.42%); format: functional
K562 [2] = assay: Induction of cell cycle arrest in human K562 cells assessed as accumulation at G1 phase at 2 uM after 48 hrs by propidium iodide staining based flow cytometric analysis (reference value: 43.24 to 43.37%); format: functional
[3] = Selectivity ratio of IC50 for cytotoxicity against human L02 cells to IC50 for antiproliferative activity against human HepG2 cells; format: toxicity, cell-based; settings: read-out: Ratio IC50
HepG2 [4] = assay: Induction of mitochondrial membrane potential loss in human HepG2 cells after 48 hrs by JC1 staining based flow cytometric analysis; format: functional, cell-based; settings: dose 0.5-2 µM
Summary of the method: (§1)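 K562 and HepG2 cells in 6-well plates were exposed for 48 h at 0, 0.50, 1.0 and 2.0 µM, with DMSO vehicle control. After trypsinization, cells were stained with JC-1 (0.5 mg/mL) at 37 °C in darkness for 30 min, then washed with PBS. Membrane potential was read by flow cytometry. Mean ± SD, three independent experiments.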

HepG2 [5] = assay: Antiproliferative activity against human HepG2 cells assessed as reduction in cell viability after 72 hrs by MTT assay; settings: HepG2, 72 h
K562 [6] = assay: Induction of mitochondrial membrane potential loss in human K562 cells after 48 hrs by JC1 staining based flow cytometric analysis; format: functional, cell-based; settings: dose 0.5-2 µM; summary of the method: as §1
K562 [7] = assay: Induction of apoptosis in human K562 cells assessed as decrease in XIAP protein expression at 1 uM after 24 hrs by chemiluminescence based apoptosis array method; format: functional, cell-based
Summary of the method: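 K562 cells were treated with 1 test agent for 24 h. Diluted total-cell lysates were applied to a human apoptosis antibody array covering 35 apoptosis-related proteins for 24 h. Unbound protein was washed off, and arrays were probed with a biotinylated detection antibody for 1 h. Relative expression was read from chemiluminescent signal by digital imaging.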

Compound `C=C1C(=O)[C@]23[C@H](OC(=O)CCC(=O)OCCCCCCOc4ccc(-c5cc(=S)ss5)cc4)[C@H]1CC[C@H]2[C@@]12CO[C@@]3(O)[C@@H](O)[C@@H]1C(C)(C)CC[C@@H]2OC(C)=O` has an Activity (K562 [1]) of 4.77%, an Activity (K562 [2]) of 29.97% and a selectivity ratio [3] of 20. For the same compound, the Activity (HepG2 [4]) was “Dose-dependent effect”, the IC50 (HepG2 [5]) was 2570 nM and the Activity (K562 [6]) was “Dose-dependent effect”. For the same compound, the Activity (K562 [7]) was “Active”.
